This is a sample that favours compounds with a hit; in the whole collection about 1.5% have one here.
Spn MK inh = inhibitors of Streptococcus pneumoniae mevalonate kinase; AID 555; 65,000 tested, 0.48% active; inhibition, % at 10 µM; purified MK, PK/LDH-coupled NADH absorbance 340 nm;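 active = ranked among the strongest by inhibition in the single 10 µM screen, a fixed top-ranked set picked for dose follow-up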
AP complement = alternative pathway complement inhibition, orthogonal assay; 62,000 tested, 0.08% active; inhibition, % at 5 µM; Human serum alternative complement pathway, LPS-coated ELISA, C3 deposition; tested in compound mixtures;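 active = inhibition above 30% in each of the two pooled mixtures holding the compound, so the lower value exceeds 30%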;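 also: 0% = serum in Mg-EGTA without compound and 100% = EDTA serum blank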
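Assay system: Human serum alternative complement pathway, C3 deposition on LPS-coated wells | Incubation: 1 h serum-compound exposure at 37 °C | Doses: 5 µM per compound in ten-compound mixtures | Read-out: Percent inhibition | Technique: ELISA with HRP anti-human C3 antibody, TMB substrate, absorbance 450 nm | Replication: Two pool placements per compound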
TNAP act mid DEA = human TNAP activation, intermediate phosphate acceptor | P05186 | purified TNAP, CDP-star luminescence, 100 mM DEA, 30 min; active compounds read high; scale: 0 levamisole-inhibited, 1 vehicle-only enzyme | activation factor at 20 µM | 64,000 tested, under 10 active | AID 813;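 active = activation factor of at least 2 at 20 µM, relative to controls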
Ec RNAP inh = Escherichia coli RNA polymerase inhibition; P0A8V2; E. coli RNA polymerase, fluorescence transcription assay; inhibition, %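 (tested at 10 µM)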; 62,000 tested, 0.2% active; AID 559; in the data active = inhibition above about 20%;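 also: 0% = enzyme without compound and 100% = no enzyme blank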
Target sequence (P0A8V2 whole entry, looked up): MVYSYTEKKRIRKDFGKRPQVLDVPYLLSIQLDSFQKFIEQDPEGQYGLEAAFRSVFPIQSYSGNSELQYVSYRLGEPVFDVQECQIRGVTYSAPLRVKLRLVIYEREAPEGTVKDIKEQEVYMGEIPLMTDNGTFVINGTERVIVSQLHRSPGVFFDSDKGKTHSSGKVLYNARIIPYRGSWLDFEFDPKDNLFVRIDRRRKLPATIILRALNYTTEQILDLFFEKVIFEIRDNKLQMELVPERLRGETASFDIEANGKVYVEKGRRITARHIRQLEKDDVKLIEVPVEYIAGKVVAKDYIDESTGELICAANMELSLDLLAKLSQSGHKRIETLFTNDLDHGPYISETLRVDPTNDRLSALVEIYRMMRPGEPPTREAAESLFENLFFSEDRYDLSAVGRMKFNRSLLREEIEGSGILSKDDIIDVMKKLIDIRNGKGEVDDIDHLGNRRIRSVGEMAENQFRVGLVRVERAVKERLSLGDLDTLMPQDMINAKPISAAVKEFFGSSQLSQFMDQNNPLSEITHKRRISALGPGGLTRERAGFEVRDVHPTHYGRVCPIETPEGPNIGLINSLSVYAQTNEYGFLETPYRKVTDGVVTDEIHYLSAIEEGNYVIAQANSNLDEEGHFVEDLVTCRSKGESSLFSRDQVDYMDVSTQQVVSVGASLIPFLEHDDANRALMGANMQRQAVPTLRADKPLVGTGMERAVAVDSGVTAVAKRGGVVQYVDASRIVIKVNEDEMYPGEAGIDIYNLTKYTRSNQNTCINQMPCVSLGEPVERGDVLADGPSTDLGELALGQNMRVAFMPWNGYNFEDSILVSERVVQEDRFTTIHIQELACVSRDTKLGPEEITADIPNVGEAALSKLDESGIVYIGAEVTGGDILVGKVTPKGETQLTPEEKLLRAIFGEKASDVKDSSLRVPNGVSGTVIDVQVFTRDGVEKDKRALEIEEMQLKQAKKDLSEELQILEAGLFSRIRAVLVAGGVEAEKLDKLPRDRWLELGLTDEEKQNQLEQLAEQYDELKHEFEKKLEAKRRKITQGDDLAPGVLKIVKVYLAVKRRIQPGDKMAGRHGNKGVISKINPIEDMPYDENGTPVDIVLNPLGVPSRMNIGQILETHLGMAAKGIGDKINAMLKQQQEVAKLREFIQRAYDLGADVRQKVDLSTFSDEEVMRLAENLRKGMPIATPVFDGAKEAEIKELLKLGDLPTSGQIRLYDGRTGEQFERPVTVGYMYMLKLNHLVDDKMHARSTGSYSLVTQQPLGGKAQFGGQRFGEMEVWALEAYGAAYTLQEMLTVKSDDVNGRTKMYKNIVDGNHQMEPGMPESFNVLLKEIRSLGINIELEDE
Spn PMK inh = inhibitors of Streptococcus pneumoniae phosphomevalonate kinase; inhibition, % at 10 µM; purified PMK, PK/LDH-coupled NADH absorbance 340 nm; 65,000 tested, 0.49% active; AID 539;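 active = top-ranked compounds by inhibition in the single 10 µM screen, taking a fixed number of the strongest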;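 also: 0% = full reaction with DMSO carrier and 100% = background rate without enzyme reaction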
DPM-DC inhibit = blocks S. pneumoniae diphosphomevalonate decarboxylase; purified DPM-DC, PK/LDH coupled NADH fluorescence; calls only at 10 µM; 65,000 tested, 0.49% active;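 active = the 320 compounds with the highest percent inhibition in the single-dose primary screen, excluding strongly autofluorescent ones, cut at about 32% in these data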;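 also: kinetic rate of NADH fluorescence loss reporting ADP formed by the decarboxylase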
Starred values were filed as active, the others as inactive; i = inactive; / = no result given; + = active, no number.

SMILES | Spn MK inh | AP complement | TNAP act mid DEA | Ec RNAP inh | Spn PMK inh | DPM-DC inhibit
Cc1ccc(-n2c(N)c(C(N)=O)sc2=S)c(C)c1 | 10 | -4 | 0.9 | 14 | 5 | i
CC1=NN(c2ccccc2)C(=O)C1 | 53* | 14 | 0.9 | 5 | 0 | i
COCc1cc(=O)[nH]c(Nc2nc(C)c3ccc(C)cc3n2)n1 | 0 | 7 | 1.1 | 6 | 28* | i
Cc1nonc1OCCNC(=O)C12CC3CC(CC(C3)C1)C2 | 19 | -2 | 0.9 | 6 | 3 | i
Cc1ccc2nc3c(cc(C#N)c(=O)n3CC3CCCO3)c(=O)n2c1 (stereo not drawn) | 8 | 7 | 0.9 | -41 | 14 | /
CCOc1ccc(NC2c3ccccc3C(=O)N2Cc2ccco2)cc1 (stereo not drawn) | 7 | -14 | 0.9 | 2 | 0 | i
CC(C)(C)C(=O)/C=C(\N)c1ccncc1 | 3 | 40* | 1 | 9 | 0 | i
O/N=C1\CCC\C1=C/c1ccco1 | 4 | 15 | 0.9 | 4 | 8 | +
O=C(Nc1cccnc1)C1(c2ccccc2)CCCC1 | 9 | 1 | 1 | 7 | 6 | i
c1ccc(-c2nc3nonc3c3nc4ccccc4n23)cc1 | i | -1 | 0.8 | 5 | 4 | +
COc1ccc(NC(=O)N(C2CCCCC2)C(C)c2cccnc2)c(OC)c1 (stereo not drawn) | 0 | 7 | 0.9 | 2 | 11 | i
Cc1nn(-c2ccccc2)c(Cl)c1C(=O)Nc1nnc(C2CCCC2)s1 | 0 | 29 | 0.9 | 5 | 14 | i
COc1cccc(NC(=O)N2CCN(Cc3nc4ccccc4c(=O)[nH]3)CC2)c1 | 5 | 25 | 0.9 | -4 | 3 | i
O=S(=O)(Nc1cccc2ncccc12)c1cccs1 | 0 | 2 | 1.2 | 1 | 16 | +
CCC(=O)N[C@@H]1CC(C(C)(C)NC(=O)CC)CC=C1C (stereo partly drawn) | 2 | 8 | 0.9 | 10 | 9 | i
COc1cc(CNc2ccc(C)c(C)c2)cc(OC)c1OC | 39 | 15 | 1 | 8 | 4 | i
COc1ccc(Cl)cc1NC(=O)C1CCCN(S(=O)(=O)c2cccc3nonc23)C1 (stereo not drawn) | 54* | 3 | 1 | 10 | 17 | i
O=C(Nc1ccncc1)C1(c2ccccc2)CCCC1 | 11 | 39* | 0.9 | 10 | 13 | i
CC1(C(=O)NCc2cccnc2)CCC(=O)N1Cc1cccs1 (stereo not drawn) | 11 | 36* | 0.9 | 6 | 8 | i
COc1ccccc1-c1nnc2sc(-c3ccc(N(C)C)cc3)nn12 | 3 | 8 | 1.3 | -1 | 3 | +
N#CC1(c2nc3ccccc3[nH]2)CC1c1ccc2c(c1)OCO2 (stereo not drawn) | 0 | -8 | 0.9 | -3 | 6 | i
O=C(O)Cn1nnc(-c2cccs2)n1 | 12 | 8 | 1 | 7 | 6 | i
Clc1ccc(CSc2nnc(-c3cccnc3)n2Cc2ccco2)c(Cl)c1 | 6 | 7 | 0.9 | 4 | 0 | i
C=CCNC(=O)C1CCCN(S(C)(=O)=O)C1 (stereo not drawn) | 0 | 6 | 0.8 | 0 | 28* | i
COCCn1cc(C(=O)NCCCN2CCC(C)CC2)c2c3ccccc3n(C)c2c1=O | 0 | 3 | 0.9 | 6 | 15 | +
SMILES | Spn MK inh | AP complement | TNAP act mid DEA | Ec RNAP inh | Spn PMK inh | DPM-DC inhibit
COC(=O)[C@@H](NC(=O)N1CCN(c2cccc(C(F)(F)F)c2)CC1)C(C)C | 14 | -1 | 0.9 | 4 | 30* | i
CCCC(C(=O)NCC1CCCO1)N(Cc1ccco1)C(=O)CNS(=O)(=O)c1ccccc1 (stereo not drawn) | 0 | -9 | 0.9 | 5 | 17 | i
COc1cc(CN2CC(C)OC(C)C2)cc(OC)c1 (stereo not drawn) | 45* | 7 | 0.9 | 6 | 0 | i
COc1ccccc1/C=C/CN1CCOCC1 | 44* | 30 | 0.9 | 7 | 0 | i
CCOC(=O)C(NC(=O)c1ccccc1)=C1C=C(C)OC(C)=C1 | 5 | -1 | 0.9 | 8 | 5 | i
CCOC(=O)c1cncc(NC(=O)c2ccccc2)c1 | 8 | 13 | 1 | 1 | 16 | +
OC1CCCN(Cc2ccc3c(c2)Cc2ccccc2-3)C1 (stereo not drawn) | 9 | 4 | 0.9 | 8 | 33* | i
COc1ccccc1CN1CCN(C(CC(C)C)c2nnnn2Cc2cccs2)CC1 (stereo not drawn) | 5 | 22 | 1 | -2 | 15 | i
CCC1(CC)NC(=O)N(CC(=O)Nc2sc3c(c2C(N)=O)CCC3)C1=O | 0 | 0 | 0.9 | 5 | 19 | i
CC(=O)NC(Cc1ccccc1C)C(=O)NC1CCN(c2c3c(nc4ncnn24)CCC3)CC1 (stereo not drawn) | 4 | 17 | 0.9 | 1 | 14 | i
Cc1onc(-c2ccccc2)c1C(=O)Nc1ccc2c(C)cc(=O)oc2c1 | 6 | 7 | 0.8 | 3 | 0 | /
N#Cc1c(NC(=O)CSCC(=O)O)sc2c1CCCC2 | 8 | -5 | 0.9 | 8 | 8 | i
Oc1ccc(-c2n[nH]c(=S)n2Cc2ccccc2)cc1 | + | 0 | 0.8 | -14 | 0 | i
CC1CN(C(=O)Cc2ccc(-c3ccccc3)cc2)CC(C)O1 (stereo not drawn) | 0 | 21 | 0.9 | 5 | 0 | i
Cc1nnc(SCC(=O)N2CC(=O)Nc3ccccc32)n1-c1ccccc1 | 11 | 7 | 0.9 | 15 | 35* | i
CN1CC(=O)NC1=NC(=O)c1cc(F)c(F)cc1Cl | 0 | -1 | 0.8 | 4 | 23 | i
O=C(NCc1cccnc1)c1ccc2c(=O)n(CCCN3CCCC3=O)c(=S)[nH]c2c1 | 6 | 13 | 0.9 | 2 | 13 | +
CCOC(=O)c1cccc(NC(=O)c2cnccn2)c1 | 10 | -12 | 1.1 | 9 | 10 | i
Brc1cnn(-c2nc(N3CCOCC3)nc(N3CCOCC3)n2)c1 | 0 | 12 | 0.9 | 3 | 10 | i
Clc1c(-c2nnc3n2CCCCC3)sc2ccccc12 | 0 | -10 | 1 | 7 | 14 | i
O=C(Nc1cccc(S(=O)(=O)c2cccc(NC(=O)C3CC3)c2)c1)C1CC1 | 9 | 7 | 0.9 | 10 | 6 | i
COc1ccc(N2CC(C(=O)NCCCN3CCOCC3)CC2=O)cc1 (stereo not drawn) | 51* | 16 | 0.9 | 4 | 0 | i
COc1ccc(Cc2c(O)nc(SC)n(C(C)=O)c2=O)cc1 | 8 | 16 | 1.1 | 25* | 6 | i
